Measurements from ChEMBL document CHEMBL1138568, “Design and synthesis of 5-alkoxy-[1,2,4]triazolo[4,3-a]quinoline derivatives with anticonvulsant activity” (Eur J Med Chem, 2009).

Experiments:
Mus musculus [1] = assay: Anticonvulsant activity in ip dosed C57B/6 mouse assessed as protection against maximal electroshock-induced seizure after 30 mins; assay type: functional; details: C57B/6, ip, 0.5 h
Mus musculus [2] = species on record: Mus musculus; assay: Protective index, ratio of TD50 for neurotoxicity in C57B/6 mouse to ED50 for anticonvulsant activity in C57B/6 mouse; assay type: functional
Method in brief: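 Protective index computed as TD50 (rotarod, 30 min after ip dosing in polyethylene glycol-400) divided by ED50 in the maximal electroshock test at 30 min, both values from dose-response plots analysed with the NINDS program.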

Mus musculus [3] = assay: Anticonvulsant activity in ip dosed C57B/6 mouse assessed as protection against pentylenetetrazole-induced clonic seizure administered 30 mins before pentylenetetrazole challenge measured after 30 mins; assay type: ADME, organism-based; details: C57B/6, ip, 0.5 h
Method in brief: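 Pentylenetetrazole 85 mg/kg sc, a dose set by dose-percent effect curve to give clonic seizures in 100% of mice, injected 30 min after ip compound in polyethylene glycol-400.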

[4] = Neurotoxicity in ip dosed C57B/6 mouse after 30 mins by rotarod test; assay type: toxicity, organism-based; details: in vivo
Method in brief: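 Rotarod: 30 min after ip compound in polyethylene glycol-400, mice were placed on a 1-inch knurled plastic rod turning at 6 rpm for 1 min. Neurotoxicity was scored as failure to keep balance in each of three trials.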

Mus musculus [5] = assay: Anticonvulsant activity in ip dosed C57B/6 mouse assessed as protection against isoniazid-induced tonic seizure administered 30 mins before isoniazide challenge measured after 1 hrs; assay type: ADME, organism-based; details: C57B/6, ip
Mus musculus [6] = assay: Anticonvulsant activity in ip dosed C57B/6 mouse assessed as protection against thiosemicarbazide-induced tonic seizure administered 30 mins before thiosemicarbazide challenge measured after 1 hrs; assay type: ADME, organism-based; details: C57B/6, ip
Mus musculus [7] = assay: Anticonvulsant activity in C57B/6 mouse assessed as protection against strychnine-induced tonic seizure at 300 mg/kg, ip administered 30 mins before strychnine challenge measured after 30 mins; assay type: ADME, organism-based; set-up: dose 300 mg/kg, route intraperitoneal; details: in vivo, 0.5 h
Method in brief: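 Mice given test compound ip in polyethylene glycol-400; 30 min later strychnine chlorhydrate in saline (1.2 mg/mL, 1 mL/kg) injected sc, a dose set by dose-percent effect curve to convulse 100% of animals. Mice held in individual cages and observed 30 min for convulsions.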

Mus musculus [8] = assay: Anticonvulsant activity in ip dosed C57B/6 mouse assessed as protection against 3-mercaptopropionic acid-induced tonic seizure administered 30 mins before 3-mercaptopropionic acid challenge measured after 1 hrs; assay type: ADME, organism-based; details: C57B/6, ip
Method in brief: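 Test compound given ip in polyethylene glycol-400; 30 min later 3-mercaptopropionic acid 40 mg/kg in saline injected sc. ED50 taken as the dose preventing tonic convulsions in 50% of treated mice.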

SMILES	ED50 (Mus musculus [1]) [mg/kg]	Ratio TD50/ED50 (Mus musculus [2])	TD50 at 0.5 h [4] [mg/kg]	further results
Clc1ccccc1COc1cc2nncn2c2ccccc12	> 100	–	–	–
Brc1ccc(COc2cc3nncn3c3ccccc23)cc1	> 100	–	–	–
Clc1ccc(COc2cc3nncn3c3ccccc23)cc1	> 100	–	–	–
c1ccc(COc2cc3nncn3c3ccccc23)cc1	22.8	12	274	ED50 (Mus musculus [3]): 27.4 mg/kg; ED50 (Mus musculus [5]): 38 mg/kg; ED50 (Mus musculus [6]): 19 mg/kg; Activity (Mus musculus [7]): Not Active; ED50 (Mus musculus [8]): 9.5 mg/kg
CCCCOc1cc2nncn2c2ccccc12	36.7	1.5	54.8	–
Clc1ccc(COc2cc3nncn3c3ccccc23)c(Cl)c1	> 100	–	–	–
CCCCCOc1cc2nncn2c2ccccc12	24.5	2.6	63.4	–
Clc1cccc(Cl)c1COc1cc2nncn2c2ccccc12	> 100	–	–	–
Fc1ccccc1COc1cc2nncn2c2ccccc12	25.4	9	228	–
CCCOc1cc2nncn2c2ccccc12	65.7	1.4	94.7	–
NC(=O)N1c2ccccc2C=Cc2ccccc21 [CARBAMAZEPINE]	11.8	6.4	76.1	ED50 (Mus musculus [3]): 11.4 mg/kg; ED50 (Mus musculus [5]): 22.8 mg/kg; ED50 (Mus musculus [6]): 19.7 mg/kg; Activity (Mus musculus [7]): Not Active; ED50 (Mus musculus [8]): 13.7 mg/kg
Brc1ccccc1COc1cc2nncn2c2ccccc12	> 100	–	–	–
Fc1cccc(COc2cc3nncn3c3ccccc23)c1	> 100	–	–	–
CCOc1cc2nncn2c2ccccc12	91.3	1.4	131	–
Fc1ccc(COc2cc3nncn3c3ccccc23)cc1	> 100	–	–	–
c1ccc(COc2ccc3c(c2)CCc2nncn2-3)cc1	–	3.5	–	–
CCCCCCOc1cc2nncn2c2ccccc12	19	5.8	110	–
Cc1ccc(COc2cc3nncn3c3ccccc23)cc1	> 100	–	–	–
CCCCCCCCOc1cc2nncn2c2ccccc12	> 100	–	–	–
CCCCCCCOc1cc2nncn2c2ccccc12	68.2	1.6	110	–
Fc1ccc(COc2ccc3c(c2)CCc2nncn2-3)cc1	11.1	–	–	–
COc1cc2nncn2c2ccccc12	93	1.1	102	–
